The source made the active and inactive calls. The calls are words filed in the database; no cut-off is given here.
Experiments:
[1] = (§1) Anticancer activity against human OCI-AML3 cells expressing mutant NPM1 assessed as apoptosis for 48 hrs by annexin-V and TO-PRO3 staining based flow cytometry; assay type: functional, cell-based; conditions: OCI-AML-3, 48 h
Method in brief: (§2)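 OCI-AML3 cells (NPM1c+) in logarithmic growth, passaged 2–3 times weekly. Cells were exposed to the indicated compound concentrations for 48 hr, then stained with annexin V and TO-PRO 3. Percent apoptotic cells was read by flow cytometry. AP50 is the concentration at which 50% of cells undergo apoptosis.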

OCI-AML-3 = assay: as §1; assay type: functional, cell-based; method in brief: as §2

Structure (SMILES): N#Cc1ccc(Cn2cc(C=C3C(=O)NC(=O)NC3=O)c3ccccc32)cc1
- AC50 [1]: > 20 µM

Structure (SMILES): Cc1c(C=C2C(=O)NC(=O)NC2=O)c2ccccc2n1Cc1ccc(C#N)cc1
- Activity (OCI-AML-3): inactive

Source: ChEMBL document CHEMBL3627695, “1-Benzyl-2-methyl-3-indolylmethylene barbituric acid derivatives: Anti-cancer agents that target nucleophosmin 1 (NPM1)” (Bioorg Med Chem, 2015)
